Screens (PubChem BioAssay)
T cell HTS = modulates CD8 T cell binding to vesicles. 2C CD8+ T cell-vesicle binding, flow cytometry; stronger effect = lower value. response (vesicle binding), % at 7 µM. actives 0.068% (n = 330,000). AID 2052;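 active = response, share of CD8 T cells binding vesicles, and their 90th percentile fluorescence all below set limits, cut at about 80% in these data, passing the limit was not always enough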;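 also: values below 100% mean blocked vesicle binding to the CD8+ T cells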
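Also added: QL9-peptide-loaded Drosophila micro-vesicles bearing Ld, ICAM-1 and B7-1; Test system: purified 2C TCR transgenic mouse naive CD8+ T cells; Measured by: cytometric PE anti-B7-1 and Alexa647 anti-CD8 signals after 1% paraformaldehyde fixation; Timing: binding step 1.5 h, 37 °C, antibody labelling 20 min, ice.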
Rce1 inh = yeast Ras-converting enzyme inhibition. Q03530. yeast membranes, quenched prenylated peptide cleavage fluorescence. calls only. actives 0.27% (n = 290,000);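 active = fall in fluorescence gain of 50% or more versus controls, with final raw signal at or below 3038400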;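 also: plate controls were neutral control wells for no effect and wells lacking membranes for full effect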
Target sequence (Q03530 whole entry, looked up): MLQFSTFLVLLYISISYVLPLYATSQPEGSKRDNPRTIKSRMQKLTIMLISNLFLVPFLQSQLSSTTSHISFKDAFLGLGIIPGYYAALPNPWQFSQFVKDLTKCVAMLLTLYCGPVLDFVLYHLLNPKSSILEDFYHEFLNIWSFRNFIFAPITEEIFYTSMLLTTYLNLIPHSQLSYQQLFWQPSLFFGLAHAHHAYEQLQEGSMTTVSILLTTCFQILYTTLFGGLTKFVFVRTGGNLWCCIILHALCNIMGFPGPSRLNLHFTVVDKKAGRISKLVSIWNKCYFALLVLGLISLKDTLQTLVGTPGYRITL
MEKK2mut PB1 HTS = signal of MEK5 binding to mutant human MEKK2 PB1 domain; actives 0.35% (n = 290,000); bead flow cytometry, Alexa488-MEK5 binding to MEKK2 mutant; AID 1530; percent response, % at 10 µM; in the data active = percent response above about 24%, passing the limit was not always enough
MEKK3 PB1 HTS = modulators (inhibitors or enhancers) of MEK5 binding to human MEKK3 PB1 domain; actives 1.4% (n = 290,000); Q99759; bead-based flow cytometry, Alexa488-MEK5 binding to MEKK3; actives lie on both sides; 0 = blocked by unlabeled MEK5, 100 = vehicle; binding response (% of control), % at 10 µM;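 active = binding response more than 3 SD above or below the average of its plate-row segment, actives on both sides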;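 also: Alexa488 bead fluorescence after subtracting the streptavidin-only scavenger bead signal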
UCH37 DUB inh = inhibitors of human deubiquitinating enzyme UCH37 | Q9Y5K5 | purified proteasome/UCH37, Ub-AMC cleavage fluorescence | inhibition, % (concentration not given with the values) | actives 0.33% (n = 330,000) | AID 588478;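 active = mean inhibition over replicate wells above about 20%, limit read from the data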;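 also: 0% = compound-free wells with enzyme and 100% = wells lacking proteasome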
Target sequence (Q9Y5K5 whole entry, looked up): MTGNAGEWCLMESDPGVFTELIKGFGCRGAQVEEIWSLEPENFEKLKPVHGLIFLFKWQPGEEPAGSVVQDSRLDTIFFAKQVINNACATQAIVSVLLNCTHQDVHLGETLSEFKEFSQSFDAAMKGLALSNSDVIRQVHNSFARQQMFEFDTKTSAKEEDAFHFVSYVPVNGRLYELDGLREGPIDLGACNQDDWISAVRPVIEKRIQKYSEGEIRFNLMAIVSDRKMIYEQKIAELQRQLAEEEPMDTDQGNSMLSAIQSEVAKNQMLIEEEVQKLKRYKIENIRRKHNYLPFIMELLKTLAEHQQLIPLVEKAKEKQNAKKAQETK
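System: Proteasome-associated human UCH37 deubiquitinase; Input: 0.15 nM proteasome in added enzyme buffer; Also added: Ub-AMC substrate from 1 µM stock; Incubation: 30 min compound-proteasome preincubation then 25 min substrate reaction, room temperature; Detection: fluorescence, ex 355 nm, em 460 nm; Read-out: % inhibition of Ub-AMC cleavage fluorescence; Benchmarks: no-proteasome and no-compound wells.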
MEKK2wt PB1 HTS = raises or lowers MEK5 binding to wildtype human MEKK2 PB1 domain. actives 1.1% (n = 290,000). Q9Y2U5. AID 1531. bead flow cytometry, Alexa488-MEK5 binding to MEKK2 WT; actives lie on both sides. binding response (% of control), % at 10 µM; in the data active = binding response below about 67% or above about 130%
MEKK2wt confirm = raises or lowers MEK5 binding to wildtype human MEKK2, retest | shares compounds with MEKK3 PB1 HTS | bead flow cytometry, Alexa488-MEK5 binding to MEKK2 WT; actives lie on both sides | binding response (% of control), % at 10 µM | actives 2.4% (n = 5,900) | AID 1892; in the data active = binding response below about 16% or above about 210%; inactive = in between
MEKK2mut confirm = signal of MEK5 binding to mutant human MEKK2, retest. percent response, % at 10 µM. bead flow cytometry, Alexa488-MEK5 binding to MEKK2 mutant. shares compounds with MEKK3 PB1 HTS. actives 2% (n = 5,900); in the data active = percent response mostly above about 71%, no sharp cut-off; inactive = mostly below about 38%;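 also: higher means compound restores mutant binding toward wildtype level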
MEKK3 confirm = confirmation of inhibitors of MEK5 binding to human MEKK3 | binding response (% of control), % at 10 µM | shares compounds with MEKK3 PB1 HTS | actives 1.8% (n = 5,900) | bead flow cytometry, Alexa488-MEK5 binding to MEKK3; stronger effect = lower value;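 active = binding response below 72% of control, or above a set upper limit, though filed actives all read lower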;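 also: 100% = DMSO only wells and 0% = binding blocked by excess unlabeled MEK5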
An asterisk follows results filed as active; [ ] = another dose, or the depositor's remark. This is a sample that favours compounds with a hit; in the whole collection about 2.5% have one here.

`Brc1ccccc1C=NNc1ccc2ccccc2n1` gave UCH37 DUB inh 2.
CC1CC2=C(C(=O)O1)C(C)Nc1ccccc1N2 (stereo not given) was read as T cell HTS 336, Rce1 inh inactive, MEKK2mut PB1 HTS 1, MEKK3 PB1 HTS 155*, UCH37 DUB inh 4, MEKK2wt PB1 HTS 105, MEKK2wt confirm 102, MEKK2mut confirm -1 and MEKK3 confirm 100.
For CC(Oc1ccc(F)cc1)c1ccnc2nc(N=CN(C)C)nn12 (stereo not given) the results were UCH37 DUB inh -94.
`CCN1CCN(Cc2ccc(NC(=O)c3ccc(C)c(NC(=O)c4ccc5n[nH]nc5c4)c3)cc2C(F)(F)F)CC1` gave T cell HTS 701, Rce1 inh inactive, MEKK2mut PB1 HTS 11, MEKK3 PB1 HTS 115, UCH37 DUB inh 0 and MEKK2wt PB1 HTS 88.
COc1cc(C=NN2CCCCC2)cc(OC)c1O was read as UCH37 DUB inh 7.
`O=C(CN1CCN(Cc2ccc3c(c2)OCO3)CC1)N1CCc2[nH]c3ccc(F)cc3c2C1` gave T cell HTS 712, Rce1 inh inactive, MEKK2mut PB1 HTS 32*, MEKK3 PB1 HTS 110, UCH37 DUB inh 1, MEKK2wt PB1 HTS 129, MEKK2wt confirm 118, MEKK2mut confirm 9 and MEKK3 confirm 105.
Cc1ccc(/C=N/NS(=O)(=O)c2ccc([N+](=O)[O-])cc2)o1 was read as T cell HTS 136, Rce1 inh inactive, MEKK2mut PB1 HTS 1, MEKK3 PB1 HTS 134*, MEKK2wt PB1 HTS 106, MEKK2wt confirm 107, MEKK2mut confirm 4 and MEKK3 confirm 101.
For C=CCc1ccc(OCCOc2ccc(/C=N/n3cnnc3)cc2OCC)c(OC)c1 the results were T cell HTS 162, Rce1 inh inactive, MEKK2mut PB1 HTS 27*, MEKK3 PB1 HTS 111, MEKK2wt PB1 HTS 116, MEKK2wt confirm 101, MEKK2mut confirm -7 and MEKK3 confirm 104.
For Fc1cnc(NN=Cc2ccc(-c3ccc(Br)cc3)o2)nc1N1CCOCC1 the results were UCH37 DUB inh -38.
Screening COc1cc(OC)c(OC)cc1C=NNC(=O)CSc1ccccc1F returned UCH37 DUB inh -24.
O=C1CCCc2c1sc1nc3n(c(=O)c21)CCCCC3 was read as T cell HTS 219, Rce1 inh inactive, MEKK2mut PB1 HTS 14, MEKK3 PB1 HTS 114, UCH37 DUB inh 5, MEKK2wt PB1 HTS 139*, MEKK2wt confirm 97, MEKK2mut confirm -3 and MEKK3 confirm 100.
`CC(C)Oc1cccc(C(=O)NC(=S)Nc2ccc(N3CCN(C)CC3)cc2)c1` gave T cell HTS 272, Rce1 inh inactive, MEKK2mut PB1 HTS -37, MEKK3 PB1 HTS 24*[inhibitor], UCH37 DUB inh 3, MEKK2wt PB1 HTS 48, MEKK2wt confirm 144, MEKK2mut confirm 38 and MEKK3 confirm 110.
For Cc1ccc(Nc2nc(NCC3CCCO3)nc(N)c2[N+](=O)[O-])cc1C (stereo not given) the results were T cell HTS 146, Rce1 inh inactive, MEKK2mut PB1 HTS -1, MEKK3 PB1 HTS 74*[inhibitor], UCH37 DUB inh 6, MEKK2wt PB1 HTS 95, MEKK2wt confirm 106, MEKK2mut confirm 5 and MEKK3 confirm 102.
`CCN(CC)CCCNC(=O)c1cn(CCOC)c(=O)c2c1c1ccccc1n2C` gave T cell HTS 424, Rce1 inh inactive, MEKK2mut PB1 HTS -16, MEKK3 PB1 HTS 34*[inhibitor], UCH37 DUB inh -96, MEKK2wt PB1 HTS 52, MEKK2wt confirm 105, MEKK2mut confirm 1 and MEKK3 confirm 105.
`Cn1nc(-c2ccc(Cl)cc2)c2cc(C(=O)NCC3CCCO3)sc21` (stereo not given) gave T cell HTS 311, Rce1 inh inactive, MEKK2mut PB1 HTS 2, MEKK3 PB1 HTS 102, UCH37 DUB inh -47 and MEKK2wt PB1 HTS 106.
Screening O=C(COc1ccc2c(c1)CCC2)N1CCN(c2ccccc2F)CC1 returned T cell HTS 0, Rce1 inh inactive, MEKK2mut PB1 HTS 0, MEKK3 PB1 HTS 142*, UCH37 DUB inh 1, MEKK2wt PB1 HTS 109, MEKK2wt confirm 108, MEKK2mut confirm 6 and MEKK3 confirm 104.
For CC(=NNC(=O)CCC(=O)NN=C(C)c1ccc(C)o1)c1ccc(C)o1 the results were UCH37 DUB inh 6.
Screening Cc1ccc(C(=O)ON=C(c2nonc2N)N(C)C)cc1 returned UCH37 DUB inh 6.
Screening CN(CCC#N)C(=O)COC(=O)c1ccc2c(=O)n3c(nc2c1)CCC3 returned T cell HTS 562, Rce1 inh inactive, MEKK2mut PB1 HTS 0, MEKK3 PB1 HTS 128*, UCH37 DUB inh -11, MEKK2wt PB1 HTS 111, MEKK2wt confirm 98, MEKK2mut confirm -1 and MEKK3 confirm 99.
Cc1ccc(N2CC(C(=O)NN=Cc3sccc3C)CC2=O)cc1 (stereo not given) was read as UCH37 DUB inh 5.
For C#CCOCCOCCOCCNc1nc(N2CCN(C(=O)[C@H](Cc3ccc(O)cc3)n3cc([C@@H](N)C(C)CC)nn3)CC2)nc(N2CCN(C(=O)[C@H](Cc3cc4ccccc4[nH]3)n3cc([C@@H](N)C(C)CC)nn3)CC2)n1 (stereo not given in full) the results were T cell HTS 726, Rce1 inh inactive, MEKK2mut PB1 HTS 59*, MEKK3 PB1 HTS 111, UCH37 DUB inh 3, MEKK2wt PB1 HTS 208*, MEKK2wt confirm 194, MEKK2mut confirm 65 and MEKK3 confirm 108.
